Experimental findings from ChEMBL document CHEMBL1138203, “Structure-activity relationship analysis of the selective inhibition of transglutaminase 2 by dihydroisoxazoles” (J Med Chem, 2006) are described below.

SMILES strings stand for the structures.

The target of this experiment is T1, Protein-glutamine gamma-glutamyltransferase (Homo sapiens, UniProt P21980).
T1 sequence (P21980 whole entry): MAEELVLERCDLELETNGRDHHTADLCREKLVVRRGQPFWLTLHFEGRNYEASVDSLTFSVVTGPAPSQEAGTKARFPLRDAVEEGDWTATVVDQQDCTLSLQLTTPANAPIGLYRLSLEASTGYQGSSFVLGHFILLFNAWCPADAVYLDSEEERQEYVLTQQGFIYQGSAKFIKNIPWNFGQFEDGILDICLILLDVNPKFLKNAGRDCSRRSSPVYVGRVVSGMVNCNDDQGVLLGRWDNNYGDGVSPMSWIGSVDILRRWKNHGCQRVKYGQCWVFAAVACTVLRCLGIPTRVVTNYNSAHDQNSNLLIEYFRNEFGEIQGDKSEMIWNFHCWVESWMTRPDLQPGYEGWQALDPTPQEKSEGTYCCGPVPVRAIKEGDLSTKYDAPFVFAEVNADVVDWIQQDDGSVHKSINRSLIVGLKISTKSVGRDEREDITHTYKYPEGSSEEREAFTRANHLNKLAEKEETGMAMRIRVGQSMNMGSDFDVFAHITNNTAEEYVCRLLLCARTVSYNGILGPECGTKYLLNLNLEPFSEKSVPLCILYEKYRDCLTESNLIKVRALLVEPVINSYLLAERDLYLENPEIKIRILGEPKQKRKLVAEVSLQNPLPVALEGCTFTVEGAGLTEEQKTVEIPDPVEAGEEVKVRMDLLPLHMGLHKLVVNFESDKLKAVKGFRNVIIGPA
The experiment is described as follows: Inhibition of human recombinant TG2 expressed in Escherichia coli. The procedure, abridged:
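Enzyme purified to >90%. Inhibitor at 0.001–0.3 mM. Reaction started by adding TG2; NADH loss read at 340 nm. KI and kinh came from fitting progress curves to irreversible-inhibition equations.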
For the compound `COc1ccc2[nH]cc(CC(NC(=O)OCc3cnc4ccccc4c3)C(=O)NCC3CC(Br)=NO3)c2c1` (centres undefined), the Ki – broadly, a dissociation constant, usually derived from enzyme kinetics or from competition with a known ligand – amounted to 51 µM.
Next, `O=C(N[C@@H](Cc1ccc(O)cc1)C(=O)NCC1CC(Br)=NO1)OCc1cnc2ccccc2c1` (some centres undefined): 41 µM.
With `O=C(NC(Cc1c[nH]c2ccc(F)cc12)C(=O)NCC1CC(Br)=NO1)OCc1ccccc1` (centres undefined), the Ki was found to be 19 µM.
The result for `O=C(N[C@@H](Cc1c[nH]c2ccc(F)cc12)C(=O)NC[C@@H]1CC(Br)=NO1)OCc1cnc2ccccc2c1` reads 1.3 µM.
As for `O=C(NC[C@@H]1CC(Br)=NO1)[C@@H]1CCCN1C(=O)OCc1cnc2ccccc2c1`, the Ki was determined as 11 µM.
Next, `O=C(NC(Cc1c[nH]c2cc(F)ccc12)C(=O)NCC1CC(Br)=NO1)OCc1ccccc1` (centres undefined): 18 µM; `O=C(N[C@@H](Cc1ccc(O)cc1)C(=O)NC[C@@H]1CC(Br)=NO1)OCc1cnc2ccccc2c1`: 30 µM.
For the compound `O=C(NC(Cc1c[nH]c2cccc(F)c12)C(=O)NCC1CC(Br)=NO1)OCc1ccccc1` (centres undefined), the Ki stood at 99 µM.
Next, `O=C(NC(Cc1c[nH]c2ccc(F)cc12)C(=O)NCC1CC(Br)=NO1)OCc1cnc2ccccc2c1` (centres undefined): 18 µM.
Next, `O=C(N[C@@H](Cc1ccc(O)cc1)C(=O)NC[C@@H]1CC(Br)=NO1)OCc1ccccc1`: 68 µM; `O=C(N[C@@H](Cc1c[nH]c2ccc(F)cc12)C(=O)NCC1CC(Br)=NO1)OCc1cnc2ccccc2c1` (some centres undefined): 4 µM; `O=C(NC(Cc1c[nH]c2ccc(O)cc12)C(=O)NCC1CC(Br)=NO1)OCc1cnc2ccccc2c1` (centres undefined): 34 µM.
The result for `O=C(NCC1CC(Br)=NO1)C1Cc2ccccc2N1C(=O)OCc1ccccc1` (centres undefined) reads 138 µM.
On to `O=C(NC(Cc1c[nH]c2ncccc12)C(=O)NCC1CC(Br)=NO1)OCc1ccccc1` (centres undefined), for which the Ki came to 22 µM.
